Results published in PMC6641930 (ACS Omega, 2017).
Where “and” joins values, the source holds several entries; their conditions need not be identical. Identical values can stand only once.

How the values were obtained:
native Aβ1-42 = native Aβ1-42 (Homo sapiens, UniProt P05067); assay: Fluorescence emission of probe with freshly dissolved native Aβ1-42; format: binding; conditions: 5 μM native Aβ1-42 + 1 μM probe; PBS buffer
In short: (§1)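 Probe (1.0 μM final, from DMSO stock) is read free in buffer or with 5 μM native protein (monomer basis). Buffers are HOAc/NaAc pH 3.0 or PBS pH 7.5. Aβ1-42 is recombinant with an extra N-terminal Met, freshly gel-filtered monomer in PBS pH 7.5. Spectra are recorded at 330 nm excitation, 350–600 nm emission, with identical instrument settings.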

TTR fibrils [1] = biological target: T1, TTR fibrils (Homo sapiens, UniProt P02766); assay: Titration of TTR fibrils on a fixed probe concentration; format: binding
In short: (§2)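 Fibrils (0–20 μM, monomer basis) are titrated onto fixed probe: 1 μM, or 0.5 μM for Aβ1-42 fibrils. Buffers are pH 3.0 for TTR, insulin and lysozyme, and PBS pH 7.5 for Aβ1-42 (10 μM, 37 °C, 24 h quiescent). Samples equilibrate 30 min at room temperature. Excitation 330 nm, emission 350–700 nm. Kd comes from a one-site nonlinear fit with fixed Bmax correcting for unbound probe. SD is from two independent binding series.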

native TTR [2] = biological target: T2, native TTR (Homo sapiens, UniProt P02766); assay: Saturation binding of native TTR to probe
lysozyme fibrils [3] = biological target: T3, lysozyme fibrils (Gallus gallus, UniProt P00698); assay: Fluorescence emission of probe bound to lysozyme fibrils; format: binding, chicken; conditions: pH 3.0
T3 sequence (P00698 19-147): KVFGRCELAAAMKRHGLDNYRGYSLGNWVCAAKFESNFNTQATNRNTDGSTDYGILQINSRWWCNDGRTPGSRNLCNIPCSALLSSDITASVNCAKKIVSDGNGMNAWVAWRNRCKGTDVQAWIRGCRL
In short: (§3)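 Fibrils made from pH 3.0 (TTR: purified WT TTR in 50 mM NaAc/100 mM NaCl; bovine insulin or hen lysozyme: 200 μM in 25 mM HCl pH 1.6 at 65 °C, then dialysed into NaAc/NaCl pH 3.0). 1.0 μM probe from DMSO stock mixed with 5 μM fibrils (monomer basis) in HOAc/NaAc pH 3.0. Excitation 330 nm, emission 350–600 nm. Fold increase taken relative to free probe in buffer.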

Aβ1-42 fibrils [4] = biological target: T4, Aβ1-42 fibrils (Homo sapiens, UniProt P05067); assay: Titration of Aβ1-42 fibrils on a fixed probe concentration; format: binding
T4 sequence (P05067 672-713): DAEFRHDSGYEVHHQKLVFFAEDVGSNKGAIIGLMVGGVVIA
In short: as §2

lysozyme fibrils [5] = biological target: T3, lysozyme fibrils; assay: Titration of lysozyme fibrils on a fixed probe concentration; format: binding, chicken
In short: as §2

insulin fibrils [6] = biological target: T5, insulin fibrils (Bos taurus, UniProt P01317); assay: Titration of insulin fibrils on a fixed probe concentration; format: binding, Bovine
T5 sequence (P01317 25-54 limits assumed): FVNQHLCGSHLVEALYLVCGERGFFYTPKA
T5 sequence (P01317 85-105 limits assumed): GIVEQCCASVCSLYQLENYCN
In short: as §2

[7] = Emission maximum of free probe in buffer; format: physicochemical; conditions: HOAc/NaOAc buffer pH 3.0 or PBS buffer pH 7.5
In short: as §1

Aβ1-42 fibrils [8] = biological target: T4, Aβ1-42 fibrils; assay: Fluorescence emission of probe bound to Aβ1-42 fibrils; format: binding; conditions: PBS buffer pH 7.5
In short: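 Recombinant Aβ1-42 (extra N-terminal Met), solubilised in 6 M GuHCl and gel-filtered into PBS pH 7.5. […] Probe (1.0 μM, from DMSO stock) mixed with 5 μM fibrils or freshly dissolved monomer (monomer basis) in PBS pH 7.5. Emission spectra at 330 nm excitation, identical settings.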

Aβ1-42 fibrils [9] = biological target: T4, Aβ1-42 fibrils; assay: Fluorescence lifetime
In short: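 Time-correlated single photon counting on 5 μM probe with 20 μM Aβ1-42 fibrils (monomer basis) in PBS pH 7.5 at 25 °C, not degassed. Excitation 337 nm; decay recorded at the bound-probe emission maximum. Instrument response is measured with fibril solution. Multi-exponential fits are judged by χ2 and residuals. Uncertainty is within 10%.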

TTR fibrils [10] = biological target: T1, TTR fibrils; assay: Fluorescence emission of probe bound to TTR fibrils; format: binding; conditions: 5 μM fibrils + 1 μM probe; pH 3.0; excitation 330 nm
In short: as §3

native TTR [11] = biological target: T2, native TTR; assay: Fluorescence emission of probe with native TTR; format: binding; conditions: 5 μM native TTR + 1 μM probe
In short: as §1

[12] = UV-vis absorption and fluorescence spectra in methanol; format: physicochemical
In short: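 Absorption is read in methanol in a 1 cm quartz cuvette at room temperature, at 20 μM and at four concentrations (50–5 μM, or 10–2 μM for one probe) for ε. Fluorescence of 20 μM probe in methanol uses 330 nm excitation, 350–600 nm emission and 1 nm resolution.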

insulin fibrils [13] = biological target: T5, insulin fibrils; assay: Fluorescence emission of probe bound to insulin fibrils; format: binding, Bovine; conditions: pH 3.0
In short: as §3

Fluorescence lifetime = format: physicochemical; conditions: A: degassed methanol, [probe] = 5 μM
In short: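 TCSPC decays of 5 μM probe in argon-degassed methanol, excited at 337 nm and monitored at each emission maximum at room temperature. Instrument response is determined with a fibril solution. Decays are fitted to a sum of exponentials, with fit quality judged by χ2, residual distribution and residual autocorrelation. Average lifetime is calculated from amplitudes and lifetimes. Lifetime uncertainty is within 10%.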

[14] = 5 μM fibrils (monomer basis) + 1 μM probe, versus free probe
[15] = 5 μM fibrils + 1 μM probe, excitation 330 nm
[16] = B: bound to Aβ1-42 fibrils in PBS buffer
[17] = B: bound to Aβ1-42 fibrils in PBS buffer, [probe] = 5 μM, [fibrils] = 20 μM

native Aβ1-42, sequence (P05067 672-713): as the sequence (P05067 672-713) above

SMILES: Oc1ccc(/C=C/c2cc3ccc4cccc5ccc(c2)c3c45)cc1O [Compound 5, (E)-4-(2-(pyren-2-yl)vinyl)benzene-1,2-diol]
- fluorescence / binding with freshly prepared native Aβ1-42 (native Aβ1-42): Neither 2, 4, or 5 fluoresced appreciably
- Kd (TTR fibrils [1]): 6000 ± 300 nM
- Kd (native TTR [2]): 200 ± 10 nM
- Int: fold increase in fluorescence intensity upon binding to lysozyme fibrils (lysozyme fibrils [3]; [14]): 8.9 fold
- λem2: emission maxima of probe bound to lysozyme fibrils (lysozyme fibrils [3]; [15]): 420 nm
- Kd (Aβ1-42 fibrils [4]): 1300 ± 100 nM
- Kd (lysozyme fibrils [5]): 1600 ± 300 nM
- Kd (insulin fibrils [6]): 2300 ± 400 nM
- λem1: emission maxima of probes in buffer [7]: 420 nm
- Int: fold increase in fluorescence intensity upon binding to Aβ1-42 fibrils (Aβ1-42 fibrils [8]; [14]): 11.1 fold
- λem2: emission maxima of probe bound to Aβ1-42 fibrils (Aβ1-42 fibrils [8]; [15]): ~421 nm
- α1 (normalized pre-exponential factor) (Aβ1-42 fibrils [9]; [16]): 0.11
- α2 (normalized pre-exponential factor) (Aβ1-42 fibrils [9]; [16]): 0.42
- α3 (normalized pre-exponential factor) (Aβ1-42 fibrils [9]; [16]): 0.47
- τ2 (Aβ1-42 fibrils [9]; [16]): 8.89 ns
- τ3 (Aβ1-42 fibrils [9]; [16]): 34.70 ns
- τavg (average fluorescence lifetime) (Aβ1-42 fibrils [9]; B: bound to Aβ1-42 fibrils in PBS buffer pH 7.5, [probe] = 5 μM, [fibrils] = 20 μM): 29.8 ns and 29.76 ns
- λem1 (emission wavelength of decay) (Aβ1-42 fibrils [9]; [17]): 430 nm
- τ1 (Aβ1-42 fibrils [9]; [17]): 0.83 ns
- λem2: emission maxima of probe bound to TTR fibrils (TTR fibrils [10]): 420 nm and 445 nm and 475 nm
- emission peaks of probe bound to native TTR (native TTR [11]; excitation 330 nm): 420 nm and 445 nm and 475 nm
- fluorescence intensity increase upon binding to native TTR (native TTR [11]; versus probe in buffer): 15.8 fold
- Stokes shift [12]: 78 nm
- λmax (abs) [12]: 337 nm
- λmax (em) ([12]; excitation 330 nm, [probe] = 20 μM): 415 nm
- ε ([12]; four concentrations): 47 668 L·M^–1 cm^–1
- Int: fold increase in fluorescence intensity upon binding to insulin fibrils (insulin fibrils [13]; [14]): 23.2 fold
- λem2: emission maxima of probe bound to insulin fibrils (insulin fibrils [13]; [15]): 420 nm and 445 nm and 475 nm
- α1 (normalized pre-exponential factor) (Fluorescence lifetime): 0.77
- α2 (normalized pre-exponential factor) (Fluorescence lifetime): 0.23
- λem1 (emission wavelength of decay) (Fluorescence lifetime): 425 nm
- τ2 (Fluorescence lifetime): 29.30 ns
- τavg (average fluorescence lifetime) (Fluorescence lifetime): 19.11 ns
